Assay results collected from several papers.
Compare with care: the assays were run in different laboratories. ≈ marks a conversion by molar mass, not a printed value.

Compound | organism | test | test system | conditions | measurement | value
Nc1nc(Cl)c2ncn([C@@H]3O[C@H](CO)[C@@H](F)[C@@H]3F)c2n1 | Hepatitis C virus | viral replication, inhibitor | Huh-7 | replicon | EC90 | > 10 µM
CCOC(=O)N[C@H](CC(C)C)C(=O)N1CCC[C@H]1C(=O)Nc1cccc(C#CC#Cc2cccc(NC(=O)[C@@H]3CCCN3C(=O)[C@@H](CC(C)C)NC(=O)OCC)c2)c1 | Hepatitis C virus | viral replication, inhibitor, luciferase | Huh-5-2, GETYPE1B | 72 h, replicon | EC50 | 0.0411 nM
Nc1nc(N)c2ncn([C@H]3O[C@H](CO)[C@@H](F)[C@@H]3F)c2n1 | Hepatitis C virus | viral replication, inhibitor | Huh-7 | replicon | EC50 | > 10000 nM
CCCCCCC/C=C/C(=O)N1C(=O)/C(=C(\O)c2ccc(OCOCCOC)cc2)C(=O)C1CC(C)C (centres unmarked) | Proteus mirabilis | microbial growth | ATCC25933 |  | MIC | > 200 µg/mL
CC1(C)OC[C@@]2(C)[C@H]3CC[C@@H]4CN(Cc5ccc(Br)cc5)[C@@H](C5=CCOC5=O)C[C@H]4[C@]3(C)CC[C@H]2O1 | unidentified human coronavirus | cytopathic effect | MRC5 | 25 µM, 72 h | inhibition | 74.5%
CCOC(=O)c1c(N)csc1-c1cn(-c2ccccc2)nc1-c1ccccc1 | Acinetobacter baumannii | microbial growth, well diffusion |  | 100000 µg/mL | inhibition zone | 20 mm
CC(C)[C@H](NC(=O)OCc1ccccc1)C(=O)N1CCC[C@H]1C(=O)Nc1ccc(C#CC#Cc2ccc(NC(=O)[C@@H]3CCCN3C(=O)[C@@H](NC(=O)OCc3ccccc3)C(C)C)cc2)cc1 | Hepatitis C virus | viral replication, inhibitor, luciferase | Huh-5-2, GETYPE1B | 72 h, replicon | EC50 | 2560 nM
CC(=O)OC[C@@]1(C)[C@H]2CC[C@@H]3CN(Cc4ccccc4C)[C@@H](C4=CCOC4=O)C[C@H]3[C@]2(C)CC[C@H]1OC(C)=O | unidentified human coronavirus | cytopathic effect | MRC5 | 25 µM, 72 h | inhibition | 71.4%
CCOC(=O)N[C@@H](C(=O)N1CCC[C@@H]1C(=O)Nc1ccc(C#CC#Cc2ccc(NC(=O)[C@H]3CCCN3C(=O)[C@H](NC(=O)OCC)C(C)C)cc2)cc1)C(C)C | Hepatitis C virus | viral replication, inhibitor, luciferase | Huh-5-2, GETYPE1B | 72 h, replicon | EC50 | > 10000 nM
COc1ccc(CN2C[C@H]3CC[C@@H]4[C@]5(C)COC(C)(C)O[C@@H]5CC[C@@]4(C)[C@@H]3C[C@@H]2C2=CCOC2=O)cc1 | unidentified human coronavirus | cytopathic effect | MRC5 | 25 µM, 72 h | inhibition | 67.4%
COC(=O)N[C@H](C(=O)N1CCC[C@H]1c1nc(-c2ccc(-c3ccc(-c4c[nH]c([C@@H]5CCCN5C(=O)[C@@H](NC(=O)OC)C(C)C)n4)cc3)cc2)c[nH]1)C(C)C | Hepatitis C virus | viral replication, inhibitor, luciferase | Huh-5-2, GETYPE1B | 72 h, replicon | EC50 | 0.0266 nM
CCCCCCC/C=C/C(=O)N1C(=O)/C(=C(\O)c2ccncc2)C(=O)C1CC(C)C (centres unmarked) | Proteus mirabilis | microbial growth | ATCC25933 |  | MIC | > 200 µg/mL
CCCCN1C[C@H]2CC[C@@H]3[C@]4(C)COC(C)(C)O[C@@H]4CC[C@@]3(C)[C@@H]2C[C@@H]1C1=CCOC1=O | unidentified human coronavirus | cytopathic effect | MRC5 | 25 µM, 72 h | inhibition | 33.3%
Cc1ccc(S(=O)(=O)Nc2nc(N)c(-c3nc4ccccc4s3)c(-c3ccc(F)cc3)n2)cc1 | Enterovirus B | plaque formation | BGM, B4 |  | IC50 | 82 µg/mL (≈ 167 µM)
Nc1ncnc2c1c([N+](=O)[O-])cn2[C@@H]1C=C(CO)[C@@H](O)[C@H]1O | Hepatitis C virus | viral replication, inhibitor, luciferase | Huh7 ET | 20 µM, replicon | inhibition | 31.5%
Cc1c(NN=C2SC(C(C#N)=Cc3ccc(Cl)cc3)=NC2=O)c(=O)n(-c2ccccc2)n1C | Acinetobacter baumannii | microbial growth, well diffusion |  | 100000 µg/mL | inhibition zone | 13 mm
Nc1nc2c(ncn2[C@@H]2O[C@H](CO)[C@@H](F)[C@@H]2F)c(=O)[nH]1 | Hepatitis C virus | viral replication, inhibitor | Huh-7 | replicon | EC90 | > 10 µM
